Assay results as given in ChEMBL document CHEMBL1134346, “Labeling and evaluation of N-[11C]methylated quinoline-2-carboxamides as potential radioligands for visualization of peripheral benzodiazepine receptors” (J Med Chem, 2001).

How the values were obtained:
Rattus norvegicus [1] = organism: Rattus norvegicus; experiment: Tissue (adrenal gland) concentration of radioactivity at 30 min post-injection into Albino male CD rats with vehicle.; type: ADME, organism-based; conditions: in vivo, 0.5 h
In short: (§1)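 Separate groups of five rats received tail-vein PK 11195 (1.4-1.6 mg; 5 mg/kg) in 30 µL DMSO:EtOH 1:1, or vehicle alone, immediately before iv radioligand (90-170 µCi in saline, 0.9-1 Ci/µmol). Rats were decapitated at 30 min and tissues gamma-counted; values are %I.D./g.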

Rattus norvegicus [2] = organism: Rattus norvegicus; experiment: Tissue (liver) distribution in Albino male CD rats after 60 minutes expressed as percent of injected dose per gram of organ.; type: ADME, organism-based; conditions: in vivo, 1 h
In short: (§2)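 Male albino CD rats (225-250 g) received the 11C-labelled radioligand in saline by tail-vein injection. Three rats per time point were decapitated under light ether anaesthesia at 5, 15, 30, 60 or 90 min. Blood was collected heparinized and plasma separated by centrifugation. The pituitary was dissected from the brain. Lung, liver (three-lobe pieces) and right deltoid muscle were sampled, washed in cold saline, gamma-counted and weighed. Results are %I.D./g.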

Rattus norvegicus [3] = organism: Rattus norvegicus; experiment: Tissue (pituitary) distribution in Albino male CD rats after 60 minutes expressed as percent of injected dose per gram of organ.; type: ADME, organism-based, Pituitary gland; conditions: in vivo, 1 h; in short: as §2
[4] = target: Translocator protein (Rattus norvegicus) (UniProt P16257); experiment: Tissue (cortex) concentration of radioactivity at 30 min post-injection into Albino male CD rats after pretreatment with cold PK 11195.; type: functional; in short: as §1
Rattus norvegicus [5] = organism: Rattus norvegicus; experiment: Tissue (blood) distribution in Albino male CD rats after 90 minutes expressed as percent of injected dose per gram of organ.; type: ADME, organism-based; conditions: in vivo, 1.5 h
In short: (§3)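 Radioligand given in saline into tail vein of male albino CD rats (225-250 g); 100-200 µCi per animal, 1-2 Ci/µmol at injection depending on radioligand. Three rats per time point were decapitated under light ether anaesthesia. Blood, plasma, brain regions and washed organs were weighed and gamma-counted. Uptake is %I.D./g tissue, mean ± SD.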

[6] = target: Translocator protein (Rattus norvegicus) (UniProt P16257); experiment: Tissue (lung) concentration of radioactivity at 30 min post-injection into Albino male CD rats after pretreatment with cold PK 11195.; type: functional
In short: (§4)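 Blocking study in male albino CD rats, five per group. Immediately before the 11C radioligand (in saline, i.v. tail vein), rats received 30 µL tail-vein PK 11195 (5 mg/kg; 1.4-1.6 mg) in DMSO:EtOH 1:1, or vehicle. Rats were decapitated at 30 min. Tissues were dissected, washed, gamma-counted and weighed as in the biodistribution study. Results are %I.D./g.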

Rattus norvegicus [7] = organism: Rattus norvegicus; experiment: Tissue (heart) concentration of radioactivity at 30 min post-injection into Albino male CD rats with vehicle.; type: ADME, organism-based; conditions: in vivo, 0.5 h; in short: as §1
Rattus norvegicus [8] = organism: Rattus norvegicus; experiment: Tissue (adrenal gland) distribution in Albino male CD rats after 30 minutes expressed as percent of injected dose per gram of organ.; type: ADME, organism-based; conditions: in vivo, 0.5 h; in short: as §3
Rattus norvegicus [9] = organism: Rattus norvegicus; experiment: Tissue (testicle) distribution in Albino male CD rats after 30 minutes expressed as percent of injected dose per gram of organ.; type: ADME, organism-based; conditions: in vivo, 0.5 h; in short: as §2
Rattus norvegicus [10] = organism: Rattus norvegicus; experiment: Tissue (lung) distribution in Albino male CD rats after 60 minutes expressed as percent of injected dose per gram of organ.; type: ADME, organism-based; conditions: in vivo, 1 h; in short: as §2
Rattus norvegicus [11] = organism: Rattus norvegicus; experiment: Tissue (liver) distribution in Albino male CD rats after 30 minutes expressed as percent of injected dose per gram of organ.; type: ADME, organism-based; conditions: in vivo, 0.5 h; in short: as §2
Rattus norvegicus [12] = organism: Rattus norvegicus; experiment: Tissue (cortex) distribution in Albino male CD rats after 90 minutes expressed as percent of injected dose per gram of organ.; type: ADME, organism-based; conditions: in vivo, 1.5 h; in short: as §3
Rattus norvegicus [13] = organism: Rattus norvegicus; experiment: Tissue (lung) concentration of radioactivity at 30 min post-injection into Albino male CD rats with vehicle.; type: ADME, organism-based; conditions: in vivo, 0.5 h; in short: as §4
Rattus norvegicus [14] = organism: Rattus norvegicus; experiment: Tissue (cerebellum) distribution in Albino male CD rats after 5 minutes expressed as percent of injected dose per gram of organ.; type: ADME, organism-based; conditions: in vivo; in short: as §3
Rattus norvegicus [15] = organism: Rattus norvegicus; experiment: Tissue (testicle) distribution in Albino male CD rats after 90 minutes expressed as percent of injected dose per gram of organ.; type: ADME, organism-based; conditions: in vivo, 1.5 h
Rattus norvegicus [16] = organism: Rattus norvegicus; experiment: Tissue (kidney) distribution in Albino male CD rats after 60 minutes expressed as percent of injected dose per gram of organ.; type: ADME, organism-based; conditions: in vivo, 1 h; in short: as §3
Rattus norvegicus [17] = organism: Rattus norvegicus; experiment: Tissue (intestine) distribution in Albino male CD rats after 90 minutes expressed as percent of injected dose per gram of organ.; type: ADME, organism-based; conditions: in vivo, 1.5 h; in short: as §3
[18] = target: Translocator protein (Rattus norvegicus) (UniProt P16257); experiment: Tissue (muscle) concentration of radioactivity at 30 min post-injection into Albino male CD rats after pretreatment with cold PK 11195.; type: functional; in short: as §4
Rattus norvegicus [19] = organism: Rattus norvegicus; experiment: Tissue (intestine) distribution in Albino male CD rats after 5 minutes expressed as percent of injected dose per gram of organ.; type: ADME, organism-based; conditions: in vivo; in short: as §3
Rattus norvegicus [20] = organism: Rattus norvegicus; experiment: Tissue (liver) concentration of radioactivity at 30 min post-injection into Albino male CD rats with vehicle.; type: ADME, organism-based; conditions: in vivo, 0.5 h; in short: as §1
Rattus norvegicus [21] = organism: Rattus norvegicus; experiment: Tissue (cerebellum) distribution in Albino male CD rats after 60 minutes expressed as percent of injected dose per gram of organ.; type: ADME, organism-based; conditions: in vivo, 1 h; in short: as §3
Rattus norvegicus [22] = organism: Rattus norvegicus; experiment: Tissue (kidney) concentration of radioactivity at 30 min post-injection into Albino male CD rats with vehicle.; type: ADME, organism-based; conditions: in vivo, 0.5 h; in short: as §1
Rattus norvegicus [23] = organism: Rattus norvegicus; experiment: Tissue (intestine) distribution in Albino male CD rats after 15 minutes expressed as percent of injected dose per gram of organ.; type: ADME, organism-based; conditions: in vivo, 0.25 h; in short: as §3
Rattus norvegicus [24] = organism: Rattus norvegicus; experiment: Tissue (blood) distribution in Albino male CD rats after 30 minutes expressed as percent of injected dose per gram of organ.; type: ADME, organism-based; conditions: in vivo, 0.5 h; in short: as §3
Rattus norvegicus [25] = organism: Rattus norvegicus; experiment: Tissue (testicle) distribution in Albino male CD rats after 5 minutes expressed as percent of injected dose per gram of organ.; type: ADME, organism-based; conditions: in vivo; in short: as §2
[26] = target: Translocator protein (Rattus norvegicus) (UniProt P16257); experiment: Tissue (liver) concentration of radioactivity at 30 min post-injection into Albino male CD rats after pretreatment with cold PK 11195.; type: functional, tissue-based; in short: as §1
Rattus norvegicus [27] = organism: Rattus norvegicus; experiment: Tissue (spleen) concentration of radioactivity at 30 min post-injection into Albino male CD rats with vehicle.; type: ADME, organism-based; conditions: in vivo, 0.5 h; in short: as §4
Rattus norvegicus [28] = organism: Rattus norvegicus; experiment: Tissue (cerebellum) distribution in Albino male CD rats after 15 minutes expressed as percent of injected dose per gram of organ.; type: ADME, organism-based; conditions: in vivo, 0.25 h; in short: as §3
Rattus norvegicus [29] = organism: Rattus norvegicus; experiment: Tissue (pituitary) distribution in Albino male CD rats after 15 minutes expressed as percent of injected dose per gram of organ.; type: ADME, organism-based, Pituitary gland; conditions: in vivo, 0.25 h; in short: as §2
Rattus norvegicus [30] = organism: Rattus norvegicus; experiment: Tissue (adrenal gland) distribution in Albino male CD rats after 90 minutes expressed as percent of injected dose per gram of organ.; type: ADME, organism-based; conditions: in vivo, 1.5 h; in short: as §3
Rattus norvegicus [31] = organism: Rattus norvegicus; experiment: Tissue (intestine) distribution in Albino male CD rats after 30 minutes expressed as percent of injected dose per gram of organ.; type: ADME, organism-based; conditions: in vivo, 0.5 h; in short: as §3
Rattus norvegicus [32] = organism: Rattus norvegicus; experiment: Tissue (spleen) distribution in Albino male CD rats after 60 minutes expressed as percent of injected dose per gram of organ.; type: ADME, organism-based; conditions: in vivo, 1 h
Rattus norvegicus [33] = organism: Rattus norvegicus; experiment: Tissue (cortex) distribution in Albino male CD rats after 5 minutes expressed as percent of injected dose per gram of organ.; type: ADME, organism-based; conditions: in vivo; in short: as §3
Rattus norvegicus [34] = organism: Rattus norvegicus; experiment: Tissue (heart) distribution in Albino male CD rats after 15 minutes expressed as percent of injected dose per gram of organ.; type: ADME, organism-based; conditions: in vivo, 0.25 h; in short: as §3
Rattus norvegicus [35] = organism: Rattus norvegicus; experiment: Tissue (adrenal gland) distribution in Albino male CD rats after 15 minutes expressed as percent of injected dose per gram of organ.; type: ADME, organism-based; conditions: in vivo, 0.25 h; in short: as §3
Rattus norvegicus [36] = organism: Rattus norvegicus; experiment: Tissue (heart) distribution in Albino male CD rats after 5 minutes expressed as percent of injected dose per gram of organ.; type: ADME, organism-based; conditions: in vivo; in short: as §3
Rattus norvegicus [37] = organism: Rattus norvegicus; experiment: Tissue (cortex) concentration of radioactivity at 30 min post-injection into Albino male CD rats with vehicle.; type: ADME, organism-based; conditions: in vivo, 0.5 h; in short: as §1
Rattus norvegicus [38] = organism: Rattus norvegicus; experiment: Tissue (liver) distribution in Albino male CD rats after 15 minutes expressed as percent of injected dose per gram of organ.; type: ADME, organism-based; conditions: in vivo, 0.25 h; in short: as §3
Rattus norvegicus [39] = organism: Rattus norvegicus; experiment: Tissue (liver) distribution in Albino male CD rats after 5 minutes expressed as percent of injected dose per gram of organ.; type: ADME, organism-based; conditions: in vivo; in short: as §2
Rattus norvegicus [40] = organism: Rattus norvegicus; experiment: Tissue (intestine) distribution in Albino male CD rats after 60 minutes expressed as percent of injected dose per gram of organ.; type: ADME, organism-based; conditions: in vivo, 1 h; in short: as §3

Translocator protein (Rattus norvegicus), sequence (P16257 whole entry, looked up): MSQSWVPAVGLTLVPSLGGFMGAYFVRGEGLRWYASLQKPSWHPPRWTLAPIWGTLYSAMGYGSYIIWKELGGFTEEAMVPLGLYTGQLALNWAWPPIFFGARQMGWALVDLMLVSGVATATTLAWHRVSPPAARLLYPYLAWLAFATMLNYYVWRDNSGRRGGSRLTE

- I.D./g (Rattus norvegicus [1]): 0.62%
- I.D./g (Rattus norvegicus [2]): 0.41%
- I.D./g (Rattus norvegicus [3]): 0.36%
- I.D./g [4]: 0.02%
- I.D./g (Rattus norvegicus [5]): 0.04%
- I.D./g [6]: < 0.05%
- I.D./g (Rattus norvegicus [7]): 0.35%
- I.D./g (Rattus norvegicus [8]): 2.99%
- I.D./g (Rattus norvegicus [9]): 0.13%
- I.D./g (Rattus norvegicus [10]): 1.48%
- I.D./g (Rattus norvegicus [11]): 0.43%
- I.D./g (Rattus norvegicus [12]): 0.05%
- I.D./g (Rattus norvegicus [13]): 0.35%
- I.D./g (Rattus norvegicus [14]): 0.25%
- I.D./g (Rattus norvegicus [15]): 0.2%
- I.D./g (Rattus norvegicus [16]): 1.14%
- I.D./g (Rattus norvegicus [17]): 0.68%
- I.D./g [18]: > 0.02%
- I.D./g (Rattus norvegicus [19]): 0.3%
- I.D./g (Rattus norvegicus [20]): 0.08%
- I.D./g (Rattus norvegicus [21]): 0.08%
- I.D./g (Rattus norvegicus [22]): 0.19%
- I.D./g (Rattus norvegicus [23]): 0.78%
- I.D./g (Rattus norvegicus [24]): 0.06%
- I.D./g (Rattus norvegicus [25]): 0.06%
- I.D./g [26]: < 0.16%
- I.D./g (Rattus norvegicus [27]): 0.26%
- I.D./g (Rattus norvegicus [28]): 0.2%
- I.D./g (Rattus norvegicus [29]): 0.49%
- I.D./g (Rattus norvegicus [30]): 3.74%
- I.D./g (Rattus norvegicus [31]): 0.55%
- I.D./g (Rattus norvegicus [32]): 1.55%
- I.D./g (Rattus norvegicus [33]): 0.25%
- I.D./g (Rattus norvegicus [34]): 2.62%
- I.D./g (Rattus norvegicus [35]): 2.29%
- I.D./g (Rattus norvegicus [36]): 1.79%
- I.D./g (Rattus norvegicus [37]): 0.02%
- I.D./g (Rattus norvegicus [38]): 0.59%
- I.D./g (Rattus norvegicus [39]): 0.37%
- I.D./g (Rattus norvegicus [40]): 0.62%
Structure (SMILES): Cc1c(C(=O)N(C)Cc2ccccc2)nc2ccccc2c1-c1ccccc1
